# Reference: ChEMBL document CHEMBL2311424, “Inhibitors of human immunodeficiency virus type 1 (HIV-1) attachment 13. Synthesis and profiling of a novel amminium prodrug of the HIV-1 attachment inhibitor BMS-585248” (J Med Chem, 2013)
# How the values were obtained:
# [1] = test system: Human immunodeficiency virus 1; test: Antiviral activity against HIV1; format: functional, organism-based
# [2] = test system: Liver; test: Prodrug activation in rat liver cytosol assessed as BMS-585248 formation; format: tissue-based
# Summary of the method: (§1)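 Rat liver cytosol (2 mg/mL) or microsomes (1 mg/mL) incubated with prodrug (10 μM final) and 1 mM NADPH up to 2 h at 37 °C, shaking; anaerobic runs used nitrogen-purged 0.1 M phosphate buffer with 10 mM MgCl2 under humidified nitrogen for 60 min. Acetonitrile quench, LC/MS/MS of prodrug and parent.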
# [3] = AUC in beagle dog at 5 mg/kg, po; format: ADME, organism-based, Canis lupus familiaris; parameters: dose 5 mg/kg, route oral; conditions: plasma
# [4] = Prodrug activation in Tris-HCl buffer assessed as BMS-585248 formation at pH 7.4
# Summary of the method: (§2)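 Prodrug at 10 μM final incubated 60 min at 37 °C in Tris-HCl buffer pH 7.4, rat blood or rat plasma, aerobic. Aliquots quenched with equal volume ice-cold acetonitrile, centrifuged, supernatant analysed by LC/MS/MS for prodrug and parent.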
# [5] = test system: Blood; test: Prodrug activation in rat blood assessed as BMS-585248 formation; format: tissue-based; summary of the method: as §2
# [6] = Volume of distribution in beagle dog at 1 mg/kg, iv; format: ADME, organism-based, Canis lupus familiaris; parameters: dose 1 mg/kg, route intravenous; conditions: in vivo
# [7] = test system: Hepatocyte; test: Prodrug activation in rat hepatocytes assessed as BMS-585248 formation; format: cell-based
# Summary of the method: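 In-house isolated rat hepatocytes incubated with prodrug (10 μM final) for 2 h at 37 °C in humidified 95/5% air/CO2; aliquots quenched in ice-cold acetonitrile, centrifuged, prodrug and parent quantified by LC/MS/MS.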
# [8] = Permeability across human Caco2 cells; format: ADME, cell-based; conditions: Caco-2, read-out: permeability
# [9] = test system: Liver microsomes; test: Prodrug activation in rat liver microsomes assessed as BMS-585248 formation; parameters: species or system Microsome; summary of the method: as §1
# [10] = test system: Plasma; test: Prodrug activation in rat plasma assessed as BMS-585248 formation; format: cell-free; summary of the method: as §2
# [11] = Aqueous solubility of the compound; format: physicochemical
# [12] = Cmax in beagle dog at 5 mg/kg, po; format: ADME, organism-based, Canis lupus familiaris; parameters: dose 5 mg/kg, route oral; conditions: in vivo
# [13] = Half life in beagle dog at 1 mg/kg, iv; format: ADME, organism-based, Canis lupus familiaris; parameters: dose 1 mg/kg, route intravenous; conditions: in vivo
# [14] = Clearance in beagle dog at 1 mg/kg, iv; format: ADME, organism-based, Canis lupus familiaris; parameters: dose 1 mg/kg, route intravenous; conditions: in vivo
# [15] = test system: Canis familiaris; test: AUC in beagle dog assessed as BMS-585248 level at 5 mg/kg, po; format: ADME, organism-based, Canis lupus familiaris, Plasma; parameters: dose 5 mg/kg, route oral; conditions: in vivo
# [16] = Cmax in Sprague-Dawley rat at 5 mg/kg, po after 6 hrs; format: ADME, organism-based; parameters: dose 5 mg/kg, route oral; conditions: in vivo
# [17] = test system: Rattus norvegicus; test: AUClast in Sprague-Dawley rat assessed as BMS-585248 level at 5 mg/kg, po; format: ADME, organism-based, Plasma; parameters: time 0 - last, dose 5 mg/kg, route oral; conditions: in vivo
# Summary of the method: (§3)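 Male rats (n = 3 per group) pretreated 2 days with saline or an antibiotic mix (bacitracin 400 mg/kg BID, neomycin sulfate 400 mg/kg BID, tetracycline 200 mg/kg), then given prodrug 5 mg/kg orally. Plasma to 24 h, stored −20 °C, LC/MS/MS quantitation of prodrug and parent.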
# [18] = test system: Rattus norvegicus; test: Cmax in Sprague-Dawley rat assessed as BMS-585248 level at 5 mg/kg, po after 6 hrs; format: ADME, organism-based; parameters: dose 5 mg/kg, route oral; conditions: in vivo
# [19] = test system: Rattus norvegicus; test: Total AUC in Sprague-Dawley rat assessed as BMS-585248 level at 25 mg/kg, po; format: ADME, organism-based; parameters: time AUCmax, dose 25 mg/kg, route oral; conditions: in vivo
# Summary of the method: (§4)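 Oral dose escalation in male rats, groups of three, dosed by gavage from solutions in water with 0.5% methylcellulose: prodrug trifluoroacetate salt at 5, 25 and 200 mg/kg; parent at 15, 75 and 200 mg/kg. Plasma analysed by LC/MS/MS; noncompartmental PK.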
# [20] = AUC in Sprague-Dawley rat at 1 mg/kg, iv; format: ADME, organism-based; parameters: dose 1 mg/kg, route intravenous; conditions: plasma
# Summary of the method: (§5)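 Male rats, groups of three; prodrug trifluoroacetate salt given by IV bolus (1 mg/kg) or oral gavage (5 mg/kg) after overnight fast, both from a 1 mg/mL solution in PEG-400/ethanol 90/10 v/v. Plasma sampled up to 24 h, stored at −20 °C, parent and prodrug quantified by LC/MS/MS; noncompartmental analysis.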
# [21] = test system: Rattus norvegicus; test: Total AUC in Sprague-Dawley rat assessed as BMS-585248 level at 5 mg/kg, po; format: ADME, organism-based; parameters: dose 5 mg/kg, route oral, time AUCmax; conditions: in vivo; summary of the method: as §4
# [22] = Volume of distribution in Sprague-Dawley rat at 1 mg/kg, iv; format: ADME, organism-based; parameters: dose 1 mg/kg, route intravenous; conditions: in vivo; summary of the method: as §5
# [23] = Cmax in dual cannulated portal vein Sprague-Dawley rat at 5 mg/kg, po; format: ADME, organism-based; parameters: dose 5 mg/kg, route oral
# [24] = AUC in dual cannulated portal vein Sprague-Dawley rat at 5 mg/kg, po; format: ADME, organism-based; parameters: dose 5 mg/kg, route oral; conditions: plasma
# [25] = test system: Rattus norvegicus; test: Cmax in dual cannulated portal vein Sprague-Dawley rat assessed as BMS-585248 level at 5 mg/kg, po; format: ADME, organism-based; parameters: dose 5 mg/kg, route oral; conditions: in vivo
# [26] = test system: Rattus norvegicus; test: Cmax in Sprague-Dawley rat assessed as BMS-585248 level at 200 mg/kg, po; format: ADME, organism-based; parameters: dose 200 mg/kg, route oral; conditions: in vivo; summary of the method: as §4
# [27] = test system: Rattus norvegicus; test: AUC in dual cannulated portal vein Sprague-Dawley rat assessed as BMS-585248 level at 5 mg/kg, po; format: ADME, organism-based, Plasma; parameters: dose 5 mg/kg, route oral; conditions: in vivo
# [28] = test system: Rattus norvegicus; test: AUC in Sprague-Dawley rat assessed as BMS-585248 level at 5 mg/kg, po; format: ADME, organism-based, Plasma; parameters: dose 5 mg/kg, route oral; conditions: in vivo; summary of the method: as §5
# [29] = test system: Rattus norvegicus; test: Total AUC in Sprague-Dawley rat assessed as BMS-585248 level at 200 mg/kg, po; format: ADME, organism-based; parameters: time AUCmax, dose 200 mg/kg, route oral; conditions: in vivo; summary of the method: as §4
# [30] = Drug excretion in bile duct cannulated Sprague-Dawley rat urine at 1 mg/kg, iv up to 2 hrs; format: ADME, organism-based; parameters: dose 1 mg/kg, route intravenous; conditions: read-out: Drug excretion
# Summary of the method: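 Bile duct/jugular vein cannulated male rats (n = 3) given prodrug 1 mg/kg IV; plasma, bile and urine collected up to 6 h. Biotransformation profiled by UPLC on C18 at 40 °C with gradient elution, positive electrospray full-scan MS and data-dependent MS/MS; relative percentages of prodrug, N-acetyl conjugate and parent reported.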
# [31] = test system: Rattus norvegicus; test: Cmax in bacitracin, neomycin sulfate and tetracycline treated Sprague-Dawley rat assessed as BMS-585248 level at 5 mg/kg, po; format: ADME, organism-based; parameters: dose 5 mg/kg, route oral; conditions: in vivo; summary of the method: as §3
# [32] = AUC in Sprague-Dawley rat at 5 mg/kg, po; format: ADME, organism-based; parameters: dose 5 mg/kg, route oral; conditions: plasma; summary of the method: as §5
# [33] = test system: Rattus norvegicus; test: Prodrug conversion in Sprague-Dawley rat assessed as BMS-585248 level at 1 mg/kg, iv after 5 mins; format: ADME, organism-based; parameters: dose 1 mg/kg, route intravenous; conditions: in vivo; summary of the method: as §5
# [34] = test system: Rattus norvegicus; test: Cmax in Sprague-Dawley rat assessed as BMS-585248 level at 25 mg/kg, po; format: ADME, organism-based; parameters: dose 25 mg/kg, route oral; conditions: in vivo; summary of the method: as §4
# [35] = Clearance in Sprague-Dawley rat at 1 mg/kg, iv; format: ADME, organism-based; parameters: dose 1 mg/kg, route intravenous; conditions: in vivo; summary of the method: as §5
# [36] = test system: Rattus norvegicus; test: AUClast in bacitracin, neomycin sulfate and tetracycline treated Sprague-Dawley rat assessed as BMS-585248 level at 5 mg/kg, po; format: ADME, organism-based, Plasma; parameters: dose 5 mg/kg, route oral, time 0 - last; conditions: in vivo; summary of the method: as §3
# [37] = Half life in Sprague-Dawley rat at 1 mg/kg, iv; format: ADME, organism-based; parameters: dose 1 mg/kg, route intravenous; conditions: in vivo; summary of the method: as §5
# [38] = test system: Rattus norvegicus; test: AUC in Sprague-Dawley rat assessed as BMS-585248 level at 1 mg/kg, iv; format: ADME, organism-based, Plasma; parameters: dose 1 mg/kg, route intravenous; conditions: in vivo; summary of the method: as §5
# [39] = test system: Rattus norvegicus; test: Cmax in Sprague-Dawley rat assessed as BMS-585248 level at 5 mg/kg, po; format: ADME, organism-based; parameters: dose 5 mg/kg, route oral; conditions: in vivo; summary of the method: as §4
# [40] = Total AUC in Sprague-Dawley rat at 75 mg/kg, po; format: ADME, organism-based; parameters: time AUCmax, dose 75 mg/kg, route oral; conditions: in vivo; summary of the method: as §4
# [41] = Cmax in Sprague-Dawley rat at 75 mg/kg, po; format: ADME, organism-based; parameters: dose 75 mg/kg, route oral; conditions: in vivo; summary of the method: as §4
# [42] = Total AUC in Sprague-Dawley rat at 200 mg/kg, po; format: ADME, organism-based; parameters: time AUCmax, dose 200 mg/kg, route oral; conditions: in vivo; summary of the method: as §4
# [43] = AUClast in Sprague-Dawley rat at 5 mg/kg, po; format: ADME, organism-based; parameters: time 0 - last, dose 5 mg/kg, route oral; conditions: plasma; summary of the method: as §3
# [44] = Cmax in Sprague-Dawley rat at 15 mg/kg, po; conditions: in vivo
# [45] = AUClast in bacitracin, neomycin sulfate and tetracycline treated Sprague-Dawley rat at 5 mg/kg, po; format: ADME, organism-based; parameters: time 0 - last, dose 5 mg/kg, route oral; conditions: plasma; summary of the method: as §3
# [46] = Total AUC in Sprague-Dawley rat at 15 mg/kg, po; conditions: in vivo
# [47] = test system: Rattus norvegicus; test: Cmax in bacitracin, neomycin sulfate and tetracycline treated Sprague-Dawley rat at 5 mg/kg, po; format: ADME, organism-based; parameters: dose 5 mg/kg, route oral; conditions: in vivo; summary of the method: as §3
# [48] = Cmax in Sprague-Dawley rat at 200 mg/kg, po; format: ADME, organism-based; parameters: dose 200 mg/kg, route oral; conditions: in vivo; summary of the method: as §4
compound,measurement,setting,value
N[n+]1ccn(-c2ncc(F)c3c(C(=O)C(=O)N4CCN(C(=O)c5ccccc5)CC4)c[nH]c23)n1.[Cl-],EC50,[1],1760 pM
same,Drug metabolism,[2],Not Active
same,AUC,[3],0.217 µM·h
same,Drug metabolism,[4],Not Active
same,Drug metabolism,[5],Not Active
same,Vd,[6],0.3 L/kg
same,Drug metabolism,[7],Not Active
same,Papp,[8],1.5 ×10⁻⁶ cm/s
same,Drug metabolism,[9],Not Active
same,Drug metabolism,[10],Not Active
same,solubility,[11],1760 µg/mL
same,Cmax,[12],139 nM
same,half-life,[13],54 min
same,clearance,[14],13.8 mL/min/kg
same,AUC,[15],8.064 µM·h
N[n+]1ccn(-c2ncc(F)c3c(C(=O)C(=O)N4CCN(C(=O)c5ccccc5)CC4)c[nH]c23)n1.O=C([O-])C(F)(F)F,Cmax,[16],23 nM
same,AUClast,[17],0.112 µM·h
same,Cmax,[18],3120 nM
same,AUC,[19],72 µM·h
same,AUC,[20],1.55 µM·h
same,AUC,[21],8 µM·h
same,Vd,[22],0.29 L/kg
same,Cmax,[23],74 nM
same,AUC,[24],0.035 µM·h
same,Cmax,[25],2140 nM
same,Cmax,[26],77000 nM
same,AUC,[27],23.873 µM·h
same,AUC,[28],28.098 µM·h
same,AUC,[29],996 µM·h
same,dose excreted at 2 h,[30],80%
same,Cmax,[31],79 nM
same,AUC,[32],0.0208 µM·h
same,Drug metabolism,[33],Active
same,Cmax,[34],12000 nM
same,clearance,[35],23 mL/min/kg
same,AUClast,[36],0.148 µM·h
same,half-life,[37],18 min
same,AUC,[38],3.22 µM·h
same,Cmax,[39],1300 nM
CC(=O)N[n+]1ccn(-c2ncc(F)c3c(C(=O)C(=O)N4CCN(C(=O)c5ccccc5)CC4)c[nH]c23)n1,dose excreted at 2 h,[30],16.5%
O=C(C(=O)N1CCN(C(=O)c2ccccc2)CC1)c1c[nH]c2c(-n3ccnn3)ncc(F)c12,AUC,[40],115 µM·h
same,EC50,[1],60 pM
same,Cmax,[41],8400 nM
same,AUC,[42],145 µM·h
same,AUC(0-t),[43],47.5 µM·h
same,Cmax,[44],6600 nM
same,AUC(0-t),[45],13.8 µM·h
same,AUC,[46],42 µM·h
same,dose excreted at 2 h,[30],3.5%
same,Cmax,[47],18 nM
same,Cmax,[48],11000 nM
